Source: PubChem
TWEAK Fn14 block: blocks TWEAK-Fn14 interaction in a reporter cell assay | actives 2% (n = 360,000) | TWEAK-stimulated Fn14 reporter cells, luciferase luminescence, 8 h | inhibition, % at 10 µM | AID 1159606; in the data active = inhibition above about 50%
LGR2 inh: blocks bursicon-induced cAMP signaling via Drosophila LGR2 | actives 0.35% (n = 380,000) | HEK293 LGR2, CRE-luciferase, bursicon-stimulated, 4 h | inhibition, % at 9.99 µM | AID 720647;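 active = drop in luminescence signal, shown as inhibition above about 50% in the replicate tests, limit read from the data, passing the limit was not always enough; inconclusive = probably only some replicates passing the limit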;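 note: agonist challenge used bursicon conditioned medium at about half maximal strength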
FN deposit inh: fibronectin deposition inhibition; AH1F fibroblasts, Alexa488-fibronectin deposition fluorescence, overnight; inhibition, % at 12.6 µM; actives 0.086% (n = 350,000); AID 743247;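 active = mean inhibition across replicates of 30% or more, regardless of how many single replicates reach that level; inconclusive = mean under 30% yet at least half of replicates reach 30%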
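test system = AH1F fibroblasts assembling fluorescent fibronectin matrix | quantity = 10000 AH1F cells per well | buffer or medium = DMEM plus 2% serum, read in PBS | doses = single dose, pinned | incubation = 1 h cell attachment, overnight exposure to compound and label | detection = fluorescence at 485 nm excitation, 525 nm emission | read-out basis = inhibition from reduced deposited-fibronectin fluorescence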
TROY signal inh: blocks TROY-dependent signaling in reporter cells; Q293 LMP1-TROYcd NF-kB luciferase reporter, 4 h; actives 0.98% (n = 360,000); AID 1347056; inhibition, % at 10 µM;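 active = compounds whose plate-normalised and pattern-corrected inhibition of the luciferase reporter signal at the single screening dose is 50% or more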
EWS-Fli block: EWS/Fli transcriptional activity inhibition | A673 NR0B1-luciferase reporter, viability-normalised | inhibition, % at 12.6 µM | actives 0.67% (n = 350,000) | AID 651661;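 active = mean inhibition of at least 50% after viability correction, with every replicate also passing that limit; inconclusive = mean reaches 50% but only one of two replicates passes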;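 note: firefly luciferase signal divided by Alamar Blue viability fluorescence both relative to DMSO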
Xi reactivation: reactivates the inactive X chromosome in mouse fibroblasts; XiGFP mouse fibroblasts, % GFP-positive cells imaging, 3 d; cells co-treated with 5-aza-dC sensitizer; scaled so ellipticine positive control = 100%; activation, % at 7.58 µM; actives 0.055% (n = 360,000); AID 743238;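 active = mean normalized replicate activation at least 10% and every replicate at or above 10%; inconclusive = only one of the two criteria met; inactive = mean below 10% and not all replicates reach 10%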
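System: 68-5-11 XiGFP fibroblast line | Buffer or medium: DMEM containing 5-aza-dC | Compound: Single point | Times: Compounds 3 days, fix/stain 15 min at room temperature | Benchmarks: Positive control ellipticine, 6 µM final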
Each line names hits and unclear results; the compound was inactive in the other large screens; ! = not active in a repeat. Compounds with a hit are over-represented: about 2.3% of the library has one in this group of screens.

Cn1c(=O)c2[nH]c(CCCCc3nc4ccccc4[nH]3)nc2n(C)c1=O	none
Cc1ccc(OCC(=O)NC(=S)Nc2ccccn2)c(Br)c1	TWEAK Fn14 block 91, LGR2 inh 71, TROY signal inh 79, EWS-Fli block 52
C[C@@H]1CCCCO[C@@H](CN(C)Cc2ccc3c(c2)OCO3)[C@@H](C)CN([C@@H](C)CO)C(=O)c2cc(N(C)C)ccc2O1	none (no result: TWEAK Fn14 block, FN deposit inh, TROY signal inh)
COCCCNC(=O)[C@@]1(CCS(=O)(=O)c2ccccc2)COC(c2ccc(OCCCO)cc2)=N1	none (no result: TWEAK Fn14 block, LGR2 inh, FN deposit inh, TROY signal inh, Xi reactivation)
Cc1ccc2nc(N(CCCN(C)C)C(=O)c3ccc(S(=O)(=O)N4CCc5ccccc5C4)cc3)sc2c1	none (no result: FN deposit inh, EWS-Fli block)
Cc1ccc([N+](=O)[O-])cc1N(CC(=O)NC1CCCC1)S(C)(=O)=O	none
COc1ccc(C(C(=O)NC2CCCCC2)N(C(=O)CCl)c2cccc(Cl)c2)cc1 (stereo unspecified)	TWEAK Fn14 block 58, EWS-Fli block 53 (no result: LGR2 inh)
Cn1c(=O)c2[nH]c(CCCCCCCCc3nc4ccccc4[nH]3)nc2n(C)c1=O	TWEAK Fn14 block 70
C[C@@H]1CN([C@@H](C)CO)C(=O)c2cc(/C=C/c3ccccc3)cnc2O[C@H]1CN(C)C(=O)CN(C)C	none (no result: TWEAK Fn14 block, TROY signal inh)
COc1ccc2oc(=N)c(C(=O)Nc3ccccc3)cc2c1	none (no result: LGR2 inh, FN deposit inh, EWS-Fli block, Xi reactivation)
OC(CSc1c(Cl)cccc1Cl)CN1CCN(c2ccccc2F)CC1 (stereo unspecified)	none (no result: EWS-Fli block, Xi reactivation)
CNC[C@@H]1Oc2c(NS(=O)(=O)c3cccs3)cccc2C(=O)N([C@@H](C)CO)C[C@@H]1C	none (no result: TWEAK Fn14 block, TROY signal inh)
COc1ccccc1C1=NNC(=Nc2cccc(S(=O)(=O)N(C)C)c2)SC1	TWEAK Fn14 block 50
CCCC(=O)Nc1ccc2c(c1)OC[C@@H](C)N(C(=O)c1ccccc1F)C[C@H](C)[C@@H](OC)CN(C)C2=O	none (no result: TWEAK Fn14 block, TROY signal inh)
O=C(O)CCCNS(=O)(=O)c1ccccc1	TWEAK Fn14 block 62 (no result: LGR2 inh, EWS-Fli block, Xi reactivation)
COc1ccc(C(=O)Nc2nc3ccccc3s2)c(OC)c1	TWEAK Fn14 block 105, LGR2 inh 103, TROY signal inh 85, EWS-Fli block 91
CCc1nnc(NC(=O)c2ccc(OC)cc2OC)s1	TWEAK Fn14 block 74 (no result: LGR2 inh, FN deposit inh, EWS-Fli block, Xi reactivation)
CCN(CC)c1ccc2c(O)cc(=O)oc2c1	TWEAK Fn14 block 86
O=C(NCc1nc2ccccc2[nH]1)c1ccc(Cl)c(S(=O)(=O)N2CCCC2)c1	none (no result: LGR2 inh, FN deposit inh, EWS-Fli block, Xi reactivation)
COC(=O)c1c(C)[nH]c(C(=O)C(C)OC(=O)C2CC(=O)N(c3ccc(C)cc3)C2)c1C (stereo unspecified)	TROY signal inh 54
N#C[C@H]1[C@@H](c2ccccc2)[C@@H](CO)N1C(=O)Cc1ccccc1	none (no result: TWEAK Fn14 block, TROY signal inh)
CC1=NN(c2nc(-c3ccc(C)cc3)cs2)C(=O)C1N=Nc1ccccc1O (stereo unspecified)	TWEAK Fn14 block 62
Cc1ccc(NC(=S)c2nc3ccccc3s2)cc1	TWEAK Fn14 block 78, TROY signal inh 55 (no result: LGR2 inh, FN deposit inh, EWS-Fli block, Xi reactivation)
COc1ccc(NC(=O)Cc2coc3cc(C)c(C(C)C)cc23)cc1S(=O)(=O)N1CCOCC1	TWEAK Fn14 block 53
O=C(Nc1ccc(NC(=O)C2CC2)nc1)c1ccccn1	TWEAK Fn14 block 62 (no result: LGR2 inh, EWS-Fli block, Xi reactivation)
N=c1oc2cc(O)ccc2cc1C(=O)Nc1nc2ccccc2s1	TWEAK Fn14 block 53, TROY signal inh 50
COC(C(=O)C(O)C(C)O)C1Cc2cc3cc(OC4CC(OC5CC(O)C(O)C(C)O5)C(O)C(C)O4)c(C)c(O)c3c(O)c2C(=O)C1OC1CC(OC2CC(OC3CC(O)C(OC)C(C)O3)C(O)C(C)O2)C(O)C(C)O1 (stereo unspecified)	TWEAK Fn14 block 85
Fc1cnc(N2CCN(c3ccccc3)CC2)nc1N1CCN(c2ccccc2)CC1	FN deposit inh 30 (no result: LGR2 inh)
O=C(O)c1cccc(-c2nc3ccccc3[nH]2)c1	LGR2 inh 94
Cc1ccc(CCNC(=O)C2CC(c3cc(C(F)(F)F)cc(C(F)(F)F)c3)=NO2)cc1 (stereo unspecified)	none
O=C1NC(=S)S/C1=C\C=C\c1ccc([N+](=O)[O-])o1	TWEAK Fn14 block 50, EWS-Fli block 70, Xi reactivation inconclusive
CO[C@@H]1CN(C)C(=O)c2ccc(NS(=O)(=O)CC(F)(F)F)cc2OC[C@@H](C)N(C(=O)NC(C)C)C[C@@H]1C	none (no result: TWEAK Fn14 block, TROY signal inh)
CC(NC(=O)COC(=O)/C=C/c1ccc(Cl)cc1)c1ccccc1 (stereo unspecified)	none
COc1cc(OC)cc(C(=O)OCC(=O)c2cc(C)n(CC3CCCO3)c2C)c1 (stereo unspecified)	none
CC(C)NC(=O)N1CC2(C1)[C@H](c1ccccc1)[C@@H](CO)N2CCC(F)(F)F	none (no result: TWEAK Fn14 block, FN deposit inh, TROY signal inh)
Cc1ccc(-n2c(=O)[nH]c3c(oc4ccccc43)c2=O)cc1	FN deposit inh 31
COc1cc(/C=C/C(=O)c2ccc(O)cc2)ccc1OCC#N	TWEAK Fn14 block 71 (no result: LGR2 inh)
CC(C)(C)c1cc(N2CCOCC2)n2ncc(-c3ccccc3)c2n1	none
Cc1noc(C)c1NC(=O)Nc1ccc2c(c1)C(=O)N([C@@H](C)CO)C[C@@H](C)[C@@H](CN(C)Cc1ccccc1)OCCCC[C@@H](C)O2	none (no result: TWEAK Fn14 block, TROY signal inh)
O=C(Cc1ccc(N2CCNC2=O)cc1)N1CCCC(Nc2cccc(F)c2)C1 (stereo unspecified)	EWS-Fli block 55
Cc1cc(O)c(C(=O)/C=C/c2ccc(Cl)cc2)c(=O)o1	none (no result: FN deposit inh)
CC[C@@]1(O)C(=O)OCc2c1cc1n(c2=O)Cc2cc3c(N)cccc3nc2-1	TWEAK Fn14 block 70, TROY signal inh 63, EWS-Fli block inconclusive (no result: LGR2 inh)
CCOc1ccc2nc(NC(=O)CSc3nc4c(c(=O)n(C)c(=O)n4C)n3C(C)C)sc2c1	TWEAK Fn14 block 53, TROY signal inh 50 (no result: FN deposit inh, EWS-Fli block, Xi reactivation)
COc1cc(-c2coc3c(C(=O)NCc4ccc(OC)c(OC)c4)cccc23)ccc1O	TWEAK Fn14 block 95, TROY signal inh 67
COc1ccc(CCNC(=O)c2nnn(-c3ccc4c(c3)OCCO4)c2N)cc1OC	TWEAK Fn14 block 97, TROY signal inh 87 (no result: LGR2 inh, FN deposit inh, EWS-Fli block, Xi reactivation)
C[C@@H]1CCCCO[C@@H](CN(C)C(=O)Cc2ccccc2)[C@H](C)CN([C@@H](C)CO)C(=O)c2cc(NC(=O)CCCN(C)C)ccc2O1	none (no result: TWEAK Fn14 block, FN deposit inh, TROY signal inh)
C/C=C/c1ccc([C@H]2[C@H](CO)N[C@H]2CN(C(=O)C2CCC2)C(C)C)cc1	none (no result: TWEAK Fn14 block, TROY signal inh)
COc1ccc(OC)c(S(=O)(=O)Oc2ccc(N)c3ccccc23)c1	TWEAK Fn14 block 87
CCOC(=O)c1cc2c(=Cc3ccc(N(C)C)cc3)c3ccccc3n2[n+]1C	none
CN(CCOc1ccc(Cl)cc1)C(=O)c1cccc(S(=O)(=O)N2CCN(c3ccccc3)CC2)c1	TWEAK Fn14 block 50
O=C1CCCc2nc(N3CCN(c4ccccc4)CC3)ncc21	none (no result: LGR2 inh, FN deposit inh, EWS-Fli block, Xi reactivation)
C[C@H]1CN([C@@H](C)CO)C(=O)Cc2cc(NS(C)(=O)=O)ccc2O[C@H]1CN(C)S(=O)(=O)c1ccccc1	none (no result: TWEAK Fn14 block, TROY signal inh)
COC(=O)/C=c1\[nH]c2nnc(C)n2c1=O	TROY signal inh 50
Cc1nn(CC(=O)Nc2ccc3c(c2)OCO3)c(C)c1Cl	none
